Activity calls are given as the source filed them. The calls are words filed in the database; no cut-off is given here.
Experiments:
Type in all cases: functional
[1] = Antioxidant activity assessed as ferric ion reducing power by FRAP method
Summary of the method: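 FRAP assay adapted for lipophilic antioxidants: Fe3+–TPTZ complex reduction in 300 mM acetate buffer, pH 3.6, at a 1:500 molar ratio of test compound to ferric ions. Data are mean ± SD of three series run in triplicate, with Student–Newman–Keuls post-hoc ANOVA (p<0.05).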

[2] = system: Radical scavenging activity; experiment: Antioxidant activity assessed as DPPH free radical scavenging activity
[3] = Antioxidant activity assessed as ABTS+ free radical scavenging activity by TEAC assay
Summary of the method: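 TEAC assay measures reduction of the ABTS radical cation, with results expressed as Trolox equivalents. Data are mean ± SD of three series run in triplicate, with Student–Newman–Keuls post-hoc ANOVA (p<0.05).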

[4] = Antioxidant activity assessed as reduction in copper-mediated ascorbic acid oxidation preincubated for 10 mins measured for every 2 mins upto 2 hrs by UV spectrophotometry
Summary of the method: (§1)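 Test compound suspension combined with Chelex-treated water containing 2 µM Cu+. Plate pre-incubated 10 min at 37 °C, then ascorbate added (from a 2 mM stock, pH 7) to a starting 200 µM. A265 read every 2 min for 2 h at 37 °C to obtain the initial depletion rate. Ethanol vehicle served as baseline and DTPA as chelator control. Triplicate.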

[5] = Antioxidant activity assessed as reduction in copper-mediated ascorbic acid oxidation at 100 uM preincubated for 10 mins measured for every 2 mins upto 2 hrs by UV spectrophotometrya; parameters: scale not given: the % may be the effect or the level left; summary of the method: as §1
[6] = system: Radical scavenging activity; experiment: Antioxidant activity assessed as rate constant for DPPH free radical scavenging activity by stopped flow spectroscopy
Summary of the method: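 Stopped-flow rapid mixing with diode-array photometer detection. Antioxidant stocks (ca. 2 mM) and DPPH (200 µM) prepared in ethanol; DPPH (200 µM) in acetonitrile also used. Starting antioxidant concentration after mixing is half the stock. Second-order rate constant derived from the kinetics.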

[7] = Antioxidant activity assessed as formation of DPPH breakdown product at 0.5 mM incubated for 20 mins by HPLC
Summary of the method: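 Aerobic DPPH (0.5 mM) mixed with test compound (0.5 mM) and incubated 20 min at room temperature. Reaction products analysed by HPLC, taking the peak area of the product eluting at 4 min. Mean ± SD of five experiments.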

[8] = Antioxidant activity assessed as nitration product using PhOH as substrate at FeCl3 to compound to phenol concentration 10:1:1
Summary of the method: (§2)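 FeCl3 used as oxidant at 10:1 and 100:1 molar ratios to test compound, with phenolic substrate at 1:1 to compound (FeCl3/compound/phenolic 10:1:1 or 100:1:1), in 50:50 v/v H2O/EtOH. Percent conversion to nitration product determined. Means of triplicate experiments.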

[9] = Antioxidant activity assessed as nitration product using PhOH as substrate at FeCl3 to compound to phenol concentration 100:1:1; summary of the method: as §2
[10] = Antioxidant activity assessed as nitration product using PhOMe as substrate at FeCl3 to compound to phenol concentration 10:1:1; summary of the method: as §2
[11] = Antioxidant activity assessed as nitration product using PhOMe as substrate at FeCl3 to compound to phenol concentration 100:1:1; summary of the method: as §2
[12] = Antioxidant activity assessed as nitration product using HOC6H3(Me)2-(2,6) as substrate at FeCl3 to compound to phenol concentration 10:1:1; summary of the method: as §2
[13] = Antioxidant activity assessed as nitration product using HOC6H3(Me)2-(2,6) as substrate at FeCl3 to compound to phenol concentration 100:1:1; summary of the method: as §2
[14] = Antioxidant activity assessed as nitration product using MeOC6H3(Me)2-(2,6) as substrate at FeCl3 to compound to phenol concentration 10:1:1; summary of the method: as §2
[15] = Antioxidant activity assessed as nitration product using MeOC6H3(Me)2-(2,6) as substrate at FeCl3 to compound to phenol concentration 100:1:1; summary of the method: as §2
[16] = Antioxidant activity assessed as nitration product using HOC6H3(t-Bu)2-(2,6) as substrate at FeCl3 to compound to phenol concentration 10:1:1; summary of the method: as §2
[17] = Antioxidant activity assessed as nitration product using HOC6H3(t-Bu)2-(2,6) as substrate at FeCl3 to compound to phenol concentration 100:1:1; summary of the method: as §2
[18] = Antioxidant activity assessed as nitration product at 1:1 compound to salicylic acid concentration; summary of the method: as §2
[19] = Antioxidant activity assessed as nitration product at 1:1 compound to phenol concentration; summary of the method: as §2

## Cc1c(O)cc2c(c1C)OC(C)(CCC(=O)O)CC2 (racemic)
[1]
  Activity: Active
[2]
  Activity: Active
[3]
  Activity: Active

## Cc1cc(N)cc2c1O[C@](C)(CCC[C@H](C)CCC[C@H](C)CCCC(C)C)CC2
[1]
  Activity: Active
[4]
  Activity: Dose-dependent effect
[2]
  Activity: Active
[3]
  Activity: Active
[5]
  Activity: 44.7%

## Cc1cc(O)cc2c1OC(C)(CCC(=O)O)CC2 (racemic)
[1]
  Activity: Active
[2]
  Activity: Active
[3]
  Activity: Active

## CC(C)=CCC/C(C)=C/CC/C(C)=C/CC[C@]1(C)CCc2cc(N)c(C)c(C)c2O1
[1]
  Activity: Active
[2]
  Activity: Active
[3]
  Activity: Active

## Cc1c(C)c2c(c(C)c1O)CC[C@@](C)(CCC[C@H](C)CCC[C@H](C)CCCC(C)C)O2
[1]
  Activity: Active
[2]
  Activity: Active
[6]
  Activity: 280 L/mol/s
[3]
  Activity: Active
[7]
  Activity: inactive

## Cc1c(C)c2c(c(C)c1N)CC[C@@](C)(CCC[C@H](C)CCC[C@H](C)CCCC(C)C)O2
[1]
  Activity: Active
[4]
  Activity: Dose-dependent effect
[2]
  Activity: Active
[6]
  Activity: 4290 L/mol/s
[8]
  Activity: 12%
[9]
  Activity: 26%
[10]
  Activity: 0%
[11]
  Activity: 2%
[12]
  Activity: 4%
[13]
  Activity: 9%
[14]
  Activity: 0%
[15]
  Activity: inactive
[16]
  Activity: 0.2%
[17]
  Activity: 0.4%
[3]
  Activity: Active
[5]
  Activity: 19.5%
[7]
  Activity: Active
[18]
  Activity: 8%

## CC(C)=CCC/C(C)=C/CC/C(C)=C/CC[C@]1(C)CCc2c(C)c(O)c(C)c(C)c2O1
[1]
  Activity: Active
[2]
  Activity: Active
[3]
  Activity: Active

## CC(C)=CCC/C(C)=C/CC/C(C)=C/CC[C@]1(C)CCc2c(C)c(N)c(C)c(C)c2O1
[1]
  Activity: Active
[2]
  Activity: Active
[3]
  Activity: Active

## CC(C)=CCC/C(C)=C/CC/C(C)=C/CC[C@]1(C)CCc2cc(N)cc(C)c2O1
[1]
  Activity: Active
[2]
  Activity: Active
[3]
  Activity: Active

## Cc1c(O)cc2c(c1C)OC(C)(C)CC2
[19]
  Activity: 3%

## CC(C)=CCC/C(C)=C/CC/C(C)=C/CC[C@]1(C)CCc2cc(O)cc(C)c2O1
[1]
  Activity: Active
[2]
  Activity: Active
[3]
  Activity: Active

## Cc1c(O)cc2c(c1C)O[C@](C)(CCC[C@H](C)CCC[C@H](C)CCCC(C)C)CC2
[1]
  Activity: Active
[19]
  Activity: 13%
[2]
  Activity: Active
[3]
  Activity: Active

## Cc1c(C)c2c(c(C)c1O)CCC(C)(CCC(=O)O)O2 (racemic)
[1]
  Activity: Active
[2]
  Activity: Active
[3]
  Activity: Active

## Cc1cc(O)cc2c1O[C@](C)(CCC[C@H](C)CCC[C@H](C)CCCC(C)C)CC2
[1]
  Activity: Active
[2]
  Activity: Active
[3]
  Activity: Active

## Cc1c(N)cc2c(c1C)O[C@](C)(CCC[C@H](C)CCC[C@H](C)CCCC(C)C)CC2
[1]
  Activity: Active
[4]
  Activity: Dose-dependent effect
[2]
  Activity: Active
[3]
  Activity: Active
[5]
  Activity: 35%

## Cc1c(C)c2c(c(C)c1O)CC[C@@](C)(CCCC(C)CCCC(C)CCCC(C)C(=O)O)O2 (mixture of isomers)
[1]
  Activity: Active
[2]
  Activity: Active
[3]
  Activity: Active

## CC(C)=CCC/C(C)=C/CC/C(C)=C/CC[C@]1(C)CCc2cc(O)c(C)c(C)c2O1
[1]
  Activity: Active
[2]
  Activity: Active
[3]
  Activity: Active

— ChEMBL document CHEMBL2150855, “Tocotrienamines and tocopheramines: reactions with radicals and metal ions” (Bioorg Med Chem, 2011)
